Here are results for five molecules from ChEMBL document CHEMBL4177541, “Identification of Pyridinium with Three Indole Moieties as an Antimicrobial Agent” (J Nat Prod, 2017).

One assay has as its system Candida albicans. Put plainly: Antimicrobial activity against Candida albicans incubated for 24 hrs by CLSI protocol based method. The assay is classed as functional.
The test system of a further assay is Bacillus cereus. Briefly: Antimicrobial activity against Bacillus cereus incubated for 20 hrs by CLSI protocol based method. Type of assay: functional.
The next assay has as its system Escherichia coli. Put plainly: Antimicrobial activity against Escherichia coli W3110 incubated for 20 hrs by CLSI protocol based method. The assay is classed as functional. The conditions noted are these: W3110, 20 h.
The next assay relates to P388. Briefly: Cytotoxicity against mouse P388 cells assessed as reduction in cell viability by MTT assay. The assay is classed as functional, cell-based. In a few lines: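 P388 murine leukemia cells were maintained in DMEM with 10% FBS and penicillin-streptomycin. After compound exposure, MTT (15 μL of a 5.0 mg/mL solution) was added for 3 h. The supernatant was removed and formazan dissolved in DMSO. IC50 was derived.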

For another assay, the system named is Staphylococcus aureus. Put plainly: Antimicrobial activity against methicillin-sensitive Staphylococcus aureus incubated for 20 hrs by CLSI protocol based method. The assay is classed as functional.

≈ marks a conversion by molar mass, not a printed value.

For the molecule `[Br-].c1cc[n+](CCc2c[nH]c3ccccc23)cc1`, the MIC against Candida albicans is 100 µg/mL; in the assay on Bacillus cereus, > 100 µg/mL; in the assay on Escherichia coli it was > 100 µg/mL; in the assay on Staphylococcus aureus it was > 100 µg/mL. Further, the IC50 in the assay on P388 was found to be 53 µM.

As for `Brc1cc(Br)c[n+](CCc2c[nH]c3ccccc23)c1.[Br-]`, the MIC in the assay with Candida albicans is 100 µg/mL; against Bacillus cereus it was > 100 µg/mL; in the assay on Escherichia coli, > 100 µg/mL; in the assay with Staphylococcus aureus it was > 100 µg/mL. Also, the IC50 in the assay on P388 came to 76 µM.

On to `[Br-].c1ccc2c(CC[n+]3cccc(-c4c[nH]c5ccccc45)c3)c[nH]c2c1`, for which the MIC was 100 µg/mL in the assay with Candida albicans, 25 µg/mL in the assay with Bacillus cereus, > 100 µg/mL in the assay with Escherichia coli and 50 µg/mL against Staphylococcus aureus. Further, the IC50 with P388 is 50 µM.

In the case of `[Br-].c1ccc2c(CC[n+]3cc(-c4c[nH]c5ccccc45)cc(-c4c[nH]c5ccccc45)c3)c[nH]c2c1`, the MIC against Candida albicans is 12.5 µg/mL; in the assay on Bacillus cereus, 0.78 µg/mL; against Escherichia coli it was > 100 µg/mL; against Staphylococcus aureus, 1.56 µg/mL. Moreover, the IC50 in the assay with P388 amounted to 1 µM.

As to `CC1(C)S[C@@H]2[C@H](NC(=O)[C@H](N)c3ccccc3)C(=O)N2[C@H]1C(=O)O` [AMPICILLIN], the MIC against Candida albicans worked out at 100 µg/mL (≈ 286 µM); against Bacillus cereus, 0.063 µg/mL (≈ 0.18 µM); in the assay on Escherichia coli, 4 µg/mL (≈ 11.4 µM); with Staphylococcus aureus, 0.5 µg/mL (≈ 1.43 µM).

The MIC is the smallest concentration in the dilution series that meets the test's criterion for growth inhibition. A high value points to weaker potency. For orientation: IC50 means the concentration that gives 50% inhibition.
